# Activity calls are given as the source filed them. The calls are words filed in the database; no cut-off is given here.
# What was measured:
# [1] = molecular target: T1, Nuclear factor erythroid 2-related factor 2 (Homo sapiens) (UniProt Q16236); experiment: Activation of Nrf2 in human SH-SY5Y cells assessed as increase in GCLC level at 0.3 to 3 uM incubated for 6 to 24 hrs by Western blot analysis relative to control; format: cell-based
# T1 sequence (whole entry): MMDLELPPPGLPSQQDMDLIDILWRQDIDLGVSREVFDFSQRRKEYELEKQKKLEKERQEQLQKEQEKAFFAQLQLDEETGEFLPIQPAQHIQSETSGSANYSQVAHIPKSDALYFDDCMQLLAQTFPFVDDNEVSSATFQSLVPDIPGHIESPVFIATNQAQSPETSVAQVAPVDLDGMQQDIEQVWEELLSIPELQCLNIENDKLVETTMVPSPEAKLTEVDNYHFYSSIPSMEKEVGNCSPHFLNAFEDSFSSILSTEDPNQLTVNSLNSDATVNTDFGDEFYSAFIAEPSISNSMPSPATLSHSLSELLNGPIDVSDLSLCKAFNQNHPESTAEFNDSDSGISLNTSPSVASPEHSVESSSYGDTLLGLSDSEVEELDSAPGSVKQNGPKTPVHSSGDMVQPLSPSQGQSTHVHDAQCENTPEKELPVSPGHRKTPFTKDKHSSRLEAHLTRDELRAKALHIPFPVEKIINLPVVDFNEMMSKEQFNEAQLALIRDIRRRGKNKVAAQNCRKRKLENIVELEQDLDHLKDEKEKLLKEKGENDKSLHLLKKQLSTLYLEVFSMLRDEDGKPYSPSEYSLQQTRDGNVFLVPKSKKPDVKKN
# Outline: (§1)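 SH-SY5Y neuroblastoma cells treated for 6 or 24 h, then harvested; NQO1, GCLM, GCLC protein by Western blot with β-actin loading control; at least duplicate cultures, averaged, fold of untreated control ± SEM; paired t test.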
# BV-2 [2] = experiment: Antiinflammatory activity in mouse BV2 cells assessed as reduction in LPS-induced iNOS level at 1 to 10 uM incubated for 6 hrs followed by LPS stimulation for 12 hrs by Western blot analysis; format: functional, cell-based
# Outline: (§2)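 BV-2 cells pretreated with compound 6 h, then stimulated with 1 μg/mL LPS for 12 h; protein and mRNA levels quantified relative to LPS-stimulated control; mean ± SD (n = 3); paired t test.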
# BV-2 [3] = experiment: Antiinflammatory activity in mouse BV2 cells assessed as reduction in LPS-induced COX2 level at 1 to 10 uM incubated for 6 hrs followed by LPS stimulation for 12 hrs by Western blot analysis; format: functional, cell-based; outline: as §2
# BV-2 [4] = experiment: Antiinflammatory activity in mouse BV2 cells assessed as reduction in LPS-induced iNOS expression at 3 to 10 uM incubated for 6 hrs followed by LPS stimulation for 12 hrs by RT-qPCR analysis; format: functional, cell-based; outline: as §2
# BV-2 [5] = experiment: Antiinflammatory activity in mouse BV2 cells assessed as reduction in LPS-induced IL-1beta expression at 3 to 10 uM incubated for 6 hrs followed by LPS stimulation for 12 hrs by RT-qPCR analysis; format: functional, cell-based; outline: as §2
# BV-2 [6] = experiment: Antiinflammatory activity in mouse BV2 cells assessed as reduction in LPS-induced NO production at 1 to 10 uM incubated for 24 hrs by ELISA; format: functional, cell-based
# Outline: (§3)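 BV-2 cells given compound together with 1 μg/mL LPS for 24 h; mediator levels expressed relative to LPS-stimulated control ± SEM; at least duplicate cultures; paired t test.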
# BV-2 [7] = experiment: Antiinflammatory activity in mouse BV2 cells assessed as reduction in LPS-induced IL-6 production incubated for 24 hrs by ELISA; format: functional, cell-based; outline: as §3
# BV-2 [8] = experiment: Antiinflammatory activity in mouse BV2 cells assessed as reduction in LPS-induced TNF-alpha production incubated for 24 hrs by ELISA; format: functional, cell-based; outline: as §3
# Mus musculus [9] = experiment: (§4) Anti-parkinson's activity in MPTP-induced C57Bl/6 mouse model of Parkinson's disease assessed as restoration of turning time at 20 mg/kg, po administered for 3 consecutive days prior and subsequent to MPTP administration (four injections of MPTP, 2 h intervals, 20 mg/kg, i.p. injection by vertical grid test; format: functional, organism-based
# Outline: (§5)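 Mice dosed 20 mg/kg p.o. (or vehicle) for 3 consecutive days before and after MPTP (four i.p. injections, 20 mg/kg, 2 h apart); vertical grid test (turning, descent, total time) and coat-hanger scoring; n = 10–12 per group; mean ± SEM; one-way ANOVA with Tukey's test.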
# Mus musculus [10] = experiment: as §4, with “descent” for “turning”; format: functional, organism-based; outline: as §5
# Mus musculus [11] = experiment: as §4, with “total” for “turning”; format: functional, organism-based; outline: as §5
# Mus musculus [12] = experiment: Anti-parkinson's activity in MPTP-induced C57Bl/6 mouse model of Parkinson's disease assessed as abnormal movement at 20 mg/kg, po administered for 3 consecutive days prior and subsequent to MPTP administration (four injections of MPTP, 2 h intervals, 20 mg/kg, i.p. injection by coat hanger test; format: functional, organism-based; outline: as §5
# Mus musculus [13] = experiment: Protection against MPTP-induced DAergic neurotoxicity in C57B/6 mouse model of Parkinson's disease assessed as […] at 20 mg/kg, po observed after 7 days by microscopic analysis; format: functional, organism-based
# Outline: (§6)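 MPTP mouse model with 20 mg/kg oral dosing; striatal and substantia nigra sections collected 7 days later and stained for tyrosine hydroxylase; striatal TH density and nigral TH-positive neuron counts; mean ± SEM; one-way ANOVA with Tukey's test.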
# Mus musculus [14] = experiment: Protection against MPTP-induced DAergic neurotoxicity in C57B/6 mouse model of Parkinson's disease assessed as restoration of TH-positive neurons cell density in striatum at 20 mg/kg, po observed after 7 days by microscopic analysis; format: functional, organism-based; outline: as §6
# Mus musculus [15] = experiment: Protection against MPTP-induced DAergic neurotoxicity in C57B/6 mouse model of Parkinson's disease assessed as restoration of TH-positive neurons cell density in SN at 20 mg/kg, po observed after 7 days by microscopic analysis; format: functional, organism-based; outline: as §6
# Mus musculus [16] = experiment: Protection against MPTP-induced DAergic neurotoxicity in C57BL/6 mouse model of Parkinson's disease assessed as reduction in SNpc microglial activation by measuring Iba1 fluorescent intensity at 20 mg/kg/day, administered for 7 consecutive days by TH/Iba1 double immunostaining-based assay; format: functional, organism-based; conditions: in the assay text read “administered for 3 consecutive days” for “administered for 7 consecutive days”
# Outline: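 Double immunofluorescence for TH and Iba-1 on coronal substantia nigra sections 10 days after i.p. MPTP; relative Iba-1 intensity compared, n = 9 per group; mean ± SEM; one-way ANOVA with Tukey's test.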
# [17] = molecular target: T1, Nuclear factor erythroid 2-related factor 2 (Homo sapiens); experiment: Activation of Nrf2 in human SH-SY5Y cells assessed as increase in GCLM level incubated for 6 to 24 hrs by Western blot analysis; format: cell-based; outline: as §1
# [18] = molecular target: T1, Nuclear factor erythroid 2-related factor 2 (Homo sapiens); experiment: Activation of Nrf2 in human SH-SY5Y cells assessed as increase in GCLC level incubated for 6 to 24 hrs by Western blot analysis; format: cell-based; outline: as §1
smiles,measurement,setting,value
COc1ccccc1OS(=O)(=O)/C=C/c1ccccc1Cl,fold change (FC),[1],1.5
same,Activity,BV-2 [2],Active
same,Activity,BV-2 [3],Active
same,Activity,BV-2 [4],Active
same,Activity,BV-2 [5],Active
same,Activity,BV-2 [6],Active
same,Activity,BV-2 [7],Dose-dependent effect
same,Activity,BV-2 [8],Dose-dependent effect
same,Activity,Mus musculus [9],Active
same,Activity,Mus musculus [10],Active
same,Activity,Mus musculus [11],Active
same,Activity,Mus musculus [12],Active
same,Activity,Mus musculus [13],Active
same,Activity,Mus musculus [14],Active
same,Activity,Mus musculus [15],Active
same,Activity,Mus musculus [16],Active
same,Activity,[17],Dose-dependent effect
same,Activity,[18],Dose-dependent effect

# — ChEMBL document CHEMBL4304782, “Antioxidant, Anti-inflammatory, and Neuroprotective Effects of Novel Vinyl Sulfonate Compounds as Nrf2 Activator” (ACS Med Chem Lett, 2019)
